From publication PMC7736561 (Angewandte Chemie (International ed. in English), 2020)

Experiments:
Water solubility = format: physicochemical; details: in water
[1] = Self-aggregation in water by absorption spectrum; format: physicochemical; details: absorption spectrum in water (Figures S7, S10)
[2] = Chemical stability of squaraine fluorophore in PBS; format: physicochemical; details: pH 7.4, followed over 15 hours (Figure S11A)
Asp-N = assay: Proteolytic degradation by Asp-N endoproteinase, LCMS analysis; format: in vitro ADME; details: SF8(DDDDG)2 vs linear azido-DDDDG, 2 hours
Summary of the method: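 The test compound and the linear pentapeptide comparator were each incubated separately at 10 μM with Asp-N, an endoproteinase that cleaves peptide bonds on the N-terminal side of aspartic acid residues.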

[3] = Histology staining of bone sections; design: species or system mouse
Summary of the method: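 Thin sections of mouse tibia were treated with a 5 μM probe solution for 30 minutes and then imaged by fluorescence microscopy. For the demineralized comparison, slices were pre-treated with EDTA before staining. A charge-balanced, net-neutral peptide probe served as the control stain.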

Row | water solubility (Water solubility) | self-aggregation [1] | factor by which proteolytic degradation of the peptide sequence was reduced (Asp-N) | Substance | chemical stability, fluorescence profile of solution [2] | staining of demineralized bone slices ([3]; bone slices demineralized with pre-treatment of EDTA (Figure S26)) | staining of bone histology slices ([3]; thin sections of mouse tibia bone, probe 5 μM, 30 minutes)
1 | soluble | unaggregated |  | (azido-RRRG)2 [SR(azido-RRRG)2] | almost completely bleached after a few hours |  | 
2 | high water-solubility | no molecular self-aggregation | 3.8 | (DDDDG)2 (bicyclic or more) [SF8(DDDDG)2] |  | no staining | strongly stained the mineral segments

Row | Substance | water solubility (Water solubility) | self-aggregation [1] | factor by which proteolytic degradation of the peptide sequence was reduced (Asp-N) | chemical stability, fluorescence profile of solution [2] | staining of demineralized bone slices ([3]; bone slices demineralized with pre-treatment of EDTA (Figure S26)) | staining of bone histology slices ([3]; thin sections of mouse tibia bone, probe 5 μM, 30 minutes)
3 | (azido-DDDDG)2 [SR(azido-DDDDG)2] | low solubility | formation of non-fluorescent H-aggregates |  |  |  | 
